Experimental findings from ChEMBL document CHEMBL3739266, “Synthesis and pharmacological evaluation of some new fluorine containing hydroxypyrazolines as potential anticancer and antioxidant agents” (Eur J Med Chem, 2015) are described below.

The test system of one data set is Vero. Briefly: Cytotoxicity against African green monkey Vero cells assessed as growth inhibition after 48 hrs by MTT assay. Type of data set: cell-based. As to conditions: Chlorocebus sabaeus. The method, boiled down: (§1)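 MTT colorimetric assay in 96-well plates. Cells exposed to compounds for 48 h, then tetrazolium reduction to formazan was read as absorbance. IC50 taken from plotted dose–response curves. Values are mean ± SD of three independent experiments. Doxorubicin served as positive control.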
(In general: Tetrazolium dyes change colour on reduction, which living cells bring about.)

Another data set relates to MDA-MB-231. Put plainly: Cytotoxicity against human MDA-MB-231 cells assessed as growth inhibition after 48 hrs by MTT assay. It counts as functional, cell-based. As to conditions: MDA-MB-231, 48 h. The method, boiled down: as §1
A short description of data set [1]: Antioxidant activity assessed as DPPH free radical scavenging activity at 100 ug/ml after 30 mins by spectrophotometric assay. Type of data set: physicochemical. As to conditions: 0.5 h. A digest of the protocol:
(§2)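 Test samples at 25, 50 and 100 μg/mL in methanol, 1 mL added to 4 mL of 0.004% (w/v) methanolic DPPH. Scavenging expressed as percent inhibition relative to a control with all reagents except test compound. Ascorbic acid served as reference antioxidant.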
(In general: Loss of DPPH colour is used to gauge radical scavenging.)

Data set [2] is described as follows: Antioxidant activity assessed as DPPH free radical scavenging activity after 30 mins by spectrophotometric assay. Type of data set: physicochemical. The method, boiled down:
as §2

Data set [3] is described as follows: Antioxidant activity assessed as DPPH free radical scavenging activity at 25 ug/ml after 30 mins by spectrophotometric assay. As to conditions: 0.5 h. It counts as physicochemical. The method, boiled down:
as §2

The nature of data set [4]: Antioxidant activity assessed as DPPH free radical scavenging activity at 50 ug/ml after 30 mins by spectrophotometric assay. It counts as physicochemical. As to conditions: 0.5 h. A digest of the protocol: as §2

The structures appear in SMILES notation. Converted amounts (≈) assume the structure as drawn. A value given as a limit tells only on which side of the number the result lay.

Consider `COc1cccc2c1C(=O)c1c(O)c3c(c(O)c1C2=O)C[C@@](O)(C(=O)CO)C[C@@H]3O[C@H]1C[C@H](N)[C@H](O)[C@H](C)O1` [DOXORUBICIN], for which the 50% inhibitory concentration (IC50) (as a rule, the concentration at which inhibition is half-maximal) with Vero was over 100 µM; with MDA-MB-231 it was 0.91 µM.

As to `O=C1O[C@H]([C@@H](O)CO)C(O)=C1O` [ASCORBIC ACID], the figures for the “inhibition (INH)” value in data set [1], in data set [3] and in data set [4] were 87.22%, 82.39% and 83.52%, respectively. Besides, in data set [2], the IC50 amounted to 15.17 mg/L (≈ 86.1 µM).
